Experiment [1] can be described thus: Inhibition of wild type Bacillus subtilis DNA polymerase-3 using DNAase 1-treated DNA as template assessed as inhibition of dGTP truncated DNA synthesis by measuring incorporation of [3H]-TMP in presence of dithiothreitol. In short, it runs like this:
(§1)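 dGTP-omitted pol III reaction, 30 °C, 5 min, in 0.05 mL: 20% glycerol, 50 mM Tris HCl pH 7.6, 10 mM MgCl2, 30 mM NaCl, 1.2 mM DNAase I-activated calf thymus DNA, 5 mM DTT, 0.1 mg/mL BSA, 10 μM each dATP, dCTP and [3H]-TTP, 0.005-0.1 unit enzyme. Read-out is acid-insoluble radioactivity. Ki is the inhibitor concentration giving 50% inhibition.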

Experiment [2] in a line: Inhibition of HPUra/HPiCyt-resistant Bacillus subtilis DNA polymerase-3/azp-12 mutant using DNAase 1-treated DNA as template assessed as inhibition of dGTP truncated DNA synthesis by measuring incorporation of [3H]-TMP in presence of dithiothreitol. Summed up: as §1
Experiment [3] concerns Bacillus subtilis. Nature of the experiment: Resistance ratio of Ki for HPUra/HPiCyt-resistant Bacillus subtilis DNA polymerase-3/azp-12 mutant to Ki for wild type Bacillus subtilis DNA polymerase-3.
Experiment [4] deals with Bacillus subtilis. Nature of the experiment: Inhibition of wild type Bacillus subtilis DNA polymerase-3 using DNAase 1-treated DNA as template assessed as inhibition of dGTP truncated DNA synthesis by measuring incorporation of [3H]-TMP at 20 uM in presence of dithiothreitol relative to control. Summed up:
as §1

In experiment [5] the test system is Bacillus subtilis. Nature of the experiment: Inhibition of HPUra/HPiCyt-resistant Bacillus subtilis DNA polymerase-3/azp-12 mutant using DNAase 1-treated DNA as template assessed as inhibition of dGTP truncated DNA synthesis by measuring incorporation of [3H]-TMP at 20 uM relative to control in presence of dithiothreitol. In short, it runs like this:
as §1

For experiment [6], the system named is Bacillus subtilis. The experiment in a line: Inhibition of wild type Bacillus subtilis DNA polymerase-3 using DNAase 1-treated DNA as template assessed as inhibition of dGTP truncated DNA synthesis by measuring incorporation of [3H]-TMP at 1 mM in presence of dithiothreitol relative to control. In short, it runs like this:
as §1

By Ki is commonly meant a measure of affinity in units of concentration, obtained from inhibition or displacement. As a reminder, the inhibition is the relative decrease from the control value, in per cent.

In the case of `Cn1c(=O)cc(NNc2ccccc2)[nH]c1=O`, the inhibition constant (Ki) in experiment [1] is 1.6 µM. Same read-out and setting: the same measure for `Cc1cc(NNc2cc(=O)[nH]c(=O)[nH]2)ccc1O`: 51.2 µM. In the case of `Nc1ccc(NNc2cc(=O)[nH]c(=O)[nH]2)cc1`, the results for the Ki in experiment [1] and in experiment [2] were 7.1 µM and 76.4 µM, respectively.

In the case of `O=C(O)c1ccc(NNc2cc(=O)[nH]c(=O)[nH]2)cc1`, the Ki in experiment [1] was 98 µM. With `O=c1cc(NNc2ccc(O)cc2)[nH]c(=O)[nH]1`, the Ratio Ki with Bacillus subtilis [3] worked out at 50. For the same compound, the Ki in experiment [1] came out at 0.4 µM; in experiment [2] it was 20 µM. In the case of `Cc1cccc(NNc2cc(=O)[nH]c(=O)[nH]2)c1`, the results for the inhibition in the experiment with Bacillus subtilis [4] and with Bacillus subtilis [5] were 80% and 85%, respectively. In experiment [1], the Ki is 2.5 µM. Taken in the same sequence, the figures for `O=c1cc(NNc2ccc(F)cc2)[nH]c(=O)[nH]1` were 82%, 93% and 3 µM. As for `CCc1ccccc1NNc1cc(=O)[nH]c(=O)[nH]1`, the Ki in experiment [1] turned out to be 562 µM. For the compound `O=c1cc(NNc2ccc(Cl)cc2)[nH]c(=O)[nH]1`, the inhibition in the experiment with Bacillus subtilis [4] amounted to 91%; in the experiment with Bacillus subtilis [5], 95%. Further, in experiment [1], the Ki came out at 0.9 µM. Regarding `O=c1cc(NNc2ccc(Cl)c(Cl)c2)[nH]c(=O)[nH]1`, the Ki in experiment [1] turned out to be 0.6 µM.

Consider `CS(=O)(=O)c1ccc(NNc2cc(=O)[nH]c(=O)[nH]2)cc1`, for which the inhibition constant Ki in experiment [1] is 209 µM. Still for that read-out and setting: the same measure for `CCc1ccc(NNc2cc(=O)[nH]c(=O)[nH]2)cc1`: 1.6 µM. For the compound `O=c1cc(NNc2ccc(Br)cc2)[nH]c(=O)[nH]1`, the inhibition in the experiment on Bacillus subtilis [4] was found to be 82%; with Bacillus subtilis [5], 95%. Besides, the Ki in experiment [1] stood at 0.7 µM. For `Cc1ccc(NNc2cc(=O)[nH]c(=O)[nH]2)cc1`, the Ki in experiment [1] came out at 0.5 µM; in experiment [2], 0.4 µM. Consider `Cc1ccccc1NNc1cc(=O)[nH]c(=O)[nH]1`, for which the Ki in experiment [1] is 234 µM. On the same count and under the same terms, the same measure for `Cc1ccc(NNc2cc(=O)[nH]c(=O)[nH]2)cc1C`: 1.4 µM. For the compound `Cn1c(NNc2ccccc2)cc(=O)[nH]c1=O`, the inhibition with Bacillus subtilis [6] is less than 10%. With `CC(=O)Nc1ccc(NNc2cc(=O)[nH]c(=O)[nH]2)cc1`, the Ki in experiment [1] came out at 560 µM. Take `Cc1ccc(NNc2cc(=O)[nH]c(=O)[nH]2)cc1Cl`: the inhibition constant (Ki) in experiment [1] came out at 0.8 µM. Still for that read-out and setting: the same measure for `CN(Nc1cc(=O)[nH]c(=O)[nH]1)c1ccccc1`: 480 µM.

Consider `CCCCc1ccc(NNc2cc(=O)[nH]c(=O)[nH]2)cc1`, for which the Ki in experiment [1] was found to be 2300 µM. The same measure, in the same setting: next, `O=c1cc(NNc2cccc(F)c2)[nH]c(=O)[nH]1`: 0.7 µM. In the case of `O=c1cc(NNc2ccccc2)[nH]c(=O)[nH]1`, the inhibition constant Ki in experiment [1] amounted to 1.4 µM; in experiment [2], 2.1 µM. Turning to `O=c1cc(NNc2ccccc2F)[nH]c(=O)[nH]1`, the inhibition constant Ki in experiment [1] stood at 7.2 µM. The same measure, in the same setting: next, `Cn1c(=O)cc(NNc2ccc(O)cc2)[nH]c1=O`: 0.5 µM.

Take `NNc1cc(=O)[nH]c(=O)[nH]1`: the inhibition in the experiment with Bacillus subtilis [6] was less than 10%. Turning to `O=c1cc(NNc2ccc(O)c(Cl)c2)[nH]c(=O)[nH]1`, in experiment [1], the Ki is 8.8 µM. `O=c1cc(NNc2cccc(Br)c2)[nH]c(=O)[nH]1`: the Ki in experiment [1] amounted to 1.4 µM. Still for that read-out and setting: the same measure for `O=c1cc(NNc2cccc(Cl)c2)[nH]c(=O)[nH]1`: 1.1 µM; for `O=c1cc(NNc2ccc([N+](=O)[O-])cc2)[nH]c(=O)[nH]1`: 26.3 µM. With `Nc1cc(O)nc(O)n1`, the inhibition in the experiment on Bacillus subtilis [6] is less than 10%. With `Cc1cc(NNc2cc(=O)[nH]c(=O)[nH]2)cc(C)c1O`, in experiment [1], the Ki is 124 µM. Regarding `Nc1nc(NNc2ccc(O)cc2)cc(=O)[nH]1`, the Ratio Ki in the experiment on Bacillus subtilis [3] stood at 30.

The record behind these values is ChEMBL document CHEMBL3272286, “Inhibitors of Bacillus subtilis DNA polymerase III. Structure-activity relationships of 6-(phenylhydrazino)uracils” (J Med Chem, 1977).
